In ChEMBL document CHEMBL1128411, “Conformationally defined 6-s-trans-retinoic acid analogs. 2. Selective agonists for nuclear receptor binding and transcriptional activity” (J Med Chem, 1995):

How the values were obtained:
[1] = biological target: Cellular retinoic acid-binding protein 1 (Mus musculus, UniProt P62965); assay: Binding affinity for mouse Cytoplasmic retinoic acid binding protein type 1
Method in brief: (§1)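 Equilibrium fluorometric titration at 25 °C of recombinant E. coli-expressed apo-proteins (mCRABP-I, mCRABP-II, or hRXRα DEF ligand-binding domain). Ligands came from ethanol stocks, with concentrations set by UV/vis in hexane. Tryptophan fluorescence quenching was read and corrected for inner filter effects. A survey was run at 10^-6 M protein to check stoichiometry.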

[2] = biological target: T1, Cellular retinoic acid-binding protein 2 (Mus musculus, UniProt P22935); assay: Binding affinity for mouse Cytoplasmic retinoic acid binding protein type 2; method in brief: as §1
T1 sequence (P22935 whole entry): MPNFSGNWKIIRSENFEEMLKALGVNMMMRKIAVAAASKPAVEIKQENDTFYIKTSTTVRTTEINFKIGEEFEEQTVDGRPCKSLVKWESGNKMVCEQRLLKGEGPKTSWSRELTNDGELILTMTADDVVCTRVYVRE

[3] = biological target: T2, Retinoic acid receptor beta (Mus musculus, UniProt P22605); assay: Inhibition of murine Retinoic acid receptor RAR beta
T2 sequence (P22605 whole entry): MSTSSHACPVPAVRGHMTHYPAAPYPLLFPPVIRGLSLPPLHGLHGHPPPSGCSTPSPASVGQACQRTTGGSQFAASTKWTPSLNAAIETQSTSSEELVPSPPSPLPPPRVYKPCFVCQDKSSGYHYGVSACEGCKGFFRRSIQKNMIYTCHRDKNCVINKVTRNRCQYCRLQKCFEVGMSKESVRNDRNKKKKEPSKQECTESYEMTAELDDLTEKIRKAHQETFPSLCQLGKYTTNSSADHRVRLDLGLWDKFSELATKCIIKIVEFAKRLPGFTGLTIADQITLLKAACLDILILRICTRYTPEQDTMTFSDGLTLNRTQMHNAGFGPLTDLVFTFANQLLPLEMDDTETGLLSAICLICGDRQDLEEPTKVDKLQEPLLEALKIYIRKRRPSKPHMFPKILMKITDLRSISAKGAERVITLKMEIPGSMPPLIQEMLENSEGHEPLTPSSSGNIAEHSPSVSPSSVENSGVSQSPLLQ
Method in brief: (§2)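 Nucleosol fractions from COS-1 cells transfected with mouse RARα, β or γ cDNA in pSG5 were incubated with 5 nM [3H]-(all-E)-RA at 4 °C for 4 h. Competitor in ethanol was added at nine concentrations (0–10 μM) in duplicate. Bound label was separated on PD-10 desalting columns and counted by scintillation. IC50 came from a fit of percent specific binding.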

[4] = biological target: T3, Retinoic acid receptor RXR-alpha (Homo sapiens, UniProt P19793); assay: Binding affinity for human Retinoid X receptor RXR alpha; method in brief: as §1
T3 sequence (P19793 whole entry): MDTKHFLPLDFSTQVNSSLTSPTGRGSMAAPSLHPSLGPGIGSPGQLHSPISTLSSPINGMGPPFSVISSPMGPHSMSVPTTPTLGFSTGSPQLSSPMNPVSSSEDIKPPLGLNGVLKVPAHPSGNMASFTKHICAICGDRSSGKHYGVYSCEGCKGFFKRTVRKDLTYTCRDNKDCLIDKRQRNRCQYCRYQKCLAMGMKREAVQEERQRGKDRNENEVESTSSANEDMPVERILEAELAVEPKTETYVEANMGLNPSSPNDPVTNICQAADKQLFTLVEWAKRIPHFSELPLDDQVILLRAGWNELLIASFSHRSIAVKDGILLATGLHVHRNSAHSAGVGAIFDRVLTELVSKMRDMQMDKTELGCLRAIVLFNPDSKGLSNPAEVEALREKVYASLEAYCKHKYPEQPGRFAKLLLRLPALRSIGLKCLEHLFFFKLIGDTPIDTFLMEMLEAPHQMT

[5] = biological target: T4, Retinoic acid receptor RXR-alpha (Mus musculus, UniProt P28700); assay: Inhibition of binding to murine Retinoid X receptor RXR alpha
T4 sequence (P28700 whole entry): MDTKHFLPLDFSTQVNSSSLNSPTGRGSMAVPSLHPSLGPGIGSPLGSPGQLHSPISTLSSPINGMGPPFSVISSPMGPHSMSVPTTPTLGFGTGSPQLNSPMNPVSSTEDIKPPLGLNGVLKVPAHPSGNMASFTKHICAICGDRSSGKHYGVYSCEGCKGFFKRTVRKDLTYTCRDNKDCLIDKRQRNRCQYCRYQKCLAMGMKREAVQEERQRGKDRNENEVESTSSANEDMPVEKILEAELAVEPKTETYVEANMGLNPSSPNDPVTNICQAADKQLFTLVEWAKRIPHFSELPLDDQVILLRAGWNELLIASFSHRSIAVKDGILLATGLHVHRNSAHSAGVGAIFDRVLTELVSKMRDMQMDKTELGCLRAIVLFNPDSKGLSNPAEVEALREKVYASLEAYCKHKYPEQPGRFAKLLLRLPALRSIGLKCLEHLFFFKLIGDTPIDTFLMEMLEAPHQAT

[6] = biological target: T5, Retinoic acid receptor gamma (Mus musculus, UniProt P18911); assay: Inhibition of binding to murine Retinoic acid receptor RAR gamma; method in brief: as §2
T5 sequence (P18911 whole entry): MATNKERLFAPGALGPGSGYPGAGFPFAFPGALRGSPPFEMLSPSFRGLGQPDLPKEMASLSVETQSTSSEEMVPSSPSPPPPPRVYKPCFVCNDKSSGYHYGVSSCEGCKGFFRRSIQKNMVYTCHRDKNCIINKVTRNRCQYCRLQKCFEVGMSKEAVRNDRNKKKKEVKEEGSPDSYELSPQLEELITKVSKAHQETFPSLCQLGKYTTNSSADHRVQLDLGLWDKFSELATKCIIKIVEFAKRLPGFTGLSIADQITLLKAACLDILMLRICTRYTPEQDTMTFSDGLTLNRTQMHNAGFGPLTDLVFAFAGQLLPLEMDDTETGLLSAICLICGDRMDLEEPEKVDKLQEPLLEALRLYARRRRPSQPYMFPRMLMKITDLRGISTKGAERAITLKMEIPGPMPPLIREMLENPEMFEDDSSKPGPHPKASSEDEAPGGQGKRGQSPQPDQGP

Cellular retinoic acid-binding protein 1, sequence (P62965 whole entry, the tested form may be a part): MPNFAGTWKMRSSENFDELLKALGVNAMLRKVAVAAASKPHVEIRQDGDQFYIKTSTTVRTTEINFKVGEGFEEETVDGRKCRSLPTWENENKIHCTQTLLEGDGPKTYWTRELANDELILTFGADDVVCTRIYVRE

## CCC1=C(C(C)C)/C(=C/C(C)=C/C=C/C(C)=C/C(=O)O)CCC1
[1]
  Kd: 0.3 nM
[2]
  Kd: 1.4 nM
[3]
  IC50: 6 nM
[4]
  Kd: > 200 nM
[5]
  IC50: > 1000 nM
[6]
  IC50: 10 nM
